ChEMBL document CHEMBL4251647, “Synthesis, anticancer activity and mechanism of action of new thiazole derivatives” (Eur J Med Chem, 2018)

Key:
HL-60 [1] = experiment: Cytotoxicity against human HL60 cells assessed as inhibition of cell viability at 25 ug/ml after 72 hrs by MTT assay relative to control; type: functional; conditions: HL-60, 72 h
Summary of the method: (§1)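 Single-concentration MTT screen at 25 µg/mL for 72 h. Seeding was 3 x 10^5 cells/mL (HL-60, K562) or 1 x 10^5 cells/mL (adherent), with 24 h preincubation. MTT was added for the final 3 h, formazan dissolved in DMSO and absorbance read at 560 nm. Results are given as percent inhibition ± SD.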

K562 [2] = experiment: Cytotoxicity against human K562 cells assessed as inhibition of cell viability at 25 ug/ml after 72 hrs by MTT assay relative to control; type: functional; conditions: K562, 72 h; summary of the method: as §1
HT-29 [3] = experiment: Cytotoxicity against human HT-29 cells assessed as inhibition of cell viability at 25 ug/ml after 72 hrs by MTT assay relative to control; type: functional; conditions: HT-29, 72 h; summary of the method: as §1
NCI-H292 [4] = experiment: Cytotoxicity against human NCI-H292 cells assessed as inhibition of cell viability at 25 ug/ml after 72 hrs by MTT assay relative to control; type: functional; conditions: NCI-H292, 72 h; summary of the method: as §1
HEp-2 [5] = experiment: Cytotoxicity against human Hep2 cells assessed as inhibition of cell viability at 25 ug/ml after 72 hrs by MTT assay relative to control; type: functional; conditions: HEp-2, 72 h; summary of the method: as §1
PBMC = experiment: Cytotoxicity against human PBMC cells assessed as inhibition of cell viability after 72 hrs by alamar blue assay; type: cell-based
Summary of the method: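 PBMC from healthy donors were grown in RPMI-1640 with 20% FBS and 2% phytohaemagglutinin, then plated at 10^6 cells/mL. After 24 h, compounds (0.048–25 µg/mL, in DMSO) were added for 72 h. Resazurin was added for the final 24 h and absorbance read at 570 and 595 nm as percent of control.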

HT-29 [6] = experiment: Cytotoxicity against human HT-29 cells assessed as inhibition of cell viability after 72 hrs by MTT assay; type: functional, cell-based; conditions: HT-29, 72 h
Summary of the method: (§2)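 MTT assay. Leukaemic lines were seeded at 3 x 10^5 cells/mL and adherent lines at 1 x 10^5 cells/mL, then preincubated 24 h. Compounds were added at 0.098–25.0 µg/mL for 72 h, with MTT for the last 3 h. Formazan was dissolved in DMSO and read at 560 nm. IC50 came from regression; triplicate, two independent experiments.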

Erythrocyte = experiment: Hemolytic activity in human erythrocytes after 1 hr by spectrophotometric method; type: ADME, cell-based
Summary of the method: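 Human erythrocytes as a 2% suspension in 0.85% NaCl with 10 mM CaCl2 were exposed to 0.78–250 µg/mL for 1 h at room temperature. After centrifugation, released haemoglobin in the supernatant was read at 540 nm. Triton X-100 (1%) served as positive control; EC50 is the concentration giving 50% haemolysis.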

[7] = Selectivity index, ratio of IC50 for human PBMC to IC50 for human K562 cells; type: toxicity; conditions: human PBMC and human K562 cells, read-out: Ratio IC50
Summary of the method: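 Ratio of IC50 in PBMC (Alamar blue, 72 h) to IC50 in K562 cells (MTT, 72 h), calculated as SI = IC50(PBMC)/IC50(K562).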

NCI-H292 [8] = experiment: Cytotoxicity against human NCI-H292 cells assessed as inhibition of cell viability after 72 hrs by MTT assay; type: functional, cell-based; conditions: NCI-H292, 72 h; summary of the method: as §2
HEp-2 [9] = experiment: Cytotoxicity against human Hep2 cells assessed as inhibition of cell viability after 72 hrs by MTT assay; type: functional, cell-based; conditions: HEp-2, 72 h; summary of the method: as §2
K562 [10] = experiment: Cytotoxicity against human K562 cells assessed as inhibition of cell viability after 24 hrs by MTT assay; type: functional, cell-based; conditions: K562, 24 h
Summary of the method: (§3)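 K562 cells (3 x 10^5 cells/mL, RPMI-1640 with 10% FBS) were treated with serial dilutions for 24 or 48 h. Viability was read by MTT (absorbance at 560 nm after DMSO solubilisation), and IC50 was obtained by regression.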

K562 [11] = experiment: Cytotoxicity against human K562 cells assessed as inhibition of cell viability after 48 hrs by MTT assay; type: functional, cell-based; conditions: K562, 48 h; summary of the method: as §3
K562 [12] = experiment: Cytotoxicity against human K562 cells assessed as inhibition of cell viability after 72 hrs by MTT assay; type: functional, cell-based; conditions: K562, 72 h; summary of the method: as §2
K562 [13] = experiment: Cytotoxicity against human K562 cells assessed as inhibition of cell viability by MTT assay; type: functional, cell-based; conditions: TDE = time-dependent effect
HL-60 [14] = experiment: Cytotoxicity against human HL60 cells assessed as inhibition of cell viability after 72 hrs by MTT assay; type: functional, cell-based; conditions: HL-60, 72 h; summary of the method: as §2
K562 [15] = experiment: Cell cycle arrest in human K562 cells assessed as accumulation at G2/M-phase at 0.2 uM after 48 hrs by flow cytometry (reference value: 35.97 +/- 1.94%); type: functional
Summary of the method: (§4)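 K562 cells seeded at 3 x 10^5 cells/mL in RPMI-1640 and exposed 48 h at 37 °C, 5% CO2. Cells were stained with propidium iodide (Guava cell cycle kit) and 5,000 events acquired by flow cytometry. Vehicle control was 0.1% DMSO. Two independent experiments, each in triplicate.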

K562 [16] = experiment: Induction of DNA damage in human K562 cells at 0.5 uM after 48 hrs by propidium iodide staining based flow cytometry (reference value: 3.62 +/- 0.37%); type: functional
K562 [17] = experiment: Cell cycle arrest in human K562 cells assessed as accumulation at S-phase at 0.2 uM after 48 hrs by flow cytometry (reference value: 17.39 +/- 0.84%); type: functional; summary of the method: as §4
K562 [18] = experiment: Cell cycle arrest in human K562 cells assessed as accumulation at G1-phase at 0.2 uM after 48 hrs by flow cytometry (reference value: 45.54 +/- 1.34%); type: functional; summary of the method: as §4
K562 [19] = experiment: Induction of mitochondrial membrane potential depolarization in human K562 cells at 0.5 uM after 48 hrs by Rho-123 staining based flow cytometry (reference value: 12.24 +/- 0.61%); type: functional

SMILES | inhibition at 25 µg/mL (HL-60 [1]) | inhibition at 25 µg/mL (K562 [2]) | inhibition at 25 µg/mL (HT-29 [3]) | inhibition at 25 µg/mL (NCI-H292 [4]) | inhibition at 25 µg/mL (HEp-2 [5]) | IC50 (PBMC) | IC50 (HT-29 [6]) | EC50 (Erythrocyte) | IC50 (NCI-H292 [8]) | IC50 (HEp-2 [9]) | IC50 (K562 [12]) | IC50 (HL-60 [14]) | also measured
Fc1ccc(-c2csc(N/N=C/c3ccc(C(F)(F)F)cc3)n2)cc1 | 58.1% | 61.6% | 70.1% | 78.8% | 62.6% | – | – | – | – | – | – | – | –
FC(F)(F)c1ccc(/C=N/Nc2nc(-c3ccc(Br)cc3)cs2)cc1 | 46.7% | 25% | 67.4% | 64.2% | 17.1% | – | – | – | – | – | – | – | –
Fc1ccc(-c2cs/c(=N/N=C/c3ccc(C(F)(F)F)cc3)n2-c2ccccc2)cc1 | 26.2% | 59.1% | 74.6% | 41.8% | 22% | – | – | – | – | – | – | – | –
Cn1c(-c2ccc(Cl)cc2Cl)cs/c1=N/N=C/c1ccc(C(F)(F)F)cc1 | 43.5% | 69.7% | 52.7% | 35.7% | 33.5% | – | – | – | – | – | – | – | –
FC(F)(F)c1ccc(/C=N/NC(=S)Nc2ccccc2)cc1 | 37.7% | 71.2% | 74.7% | 58.4% | 63.6% | – | – | – | – | – | – | – | –
Cc1ccc(-c2csc(N/N=C/c3ccc(C(F)(F)F)cc3)n2)cc1 | 45.2% | 20.9% | 42.7% | 62.3% | 59.9% | – | – | – | – | – | – | – | –
FC(F)(F)c1ccc(/C=N/Nc2nc(-c3cccc4ccccc34)cs2)cc1 | 39.1% | 44.9% | 45.8% | 35.7% | 28.5% | – | – | – | – | – | – | – | –
FC(F)(F)c1ccc(/C=N/N=c2/scc(-c3ccc(Cl)cc3Cl)n2-c2ccccc2)cc1 | 14.4% | – | – | 38.5% | – | – | – | – | – | – | – | – | –
FC(F)(F)c1ccc(/C=N/Nc2nc(-c3ccccc3)cs2)cc1 | 40.6% | – | – | 49.8% | 34.7% | – | – | – | – | – | – | – | –
N=C(S)N/N=C/c1ccc(C(F)(F)F)cc1 | 95.3% | 87.2% | 85.4% | 89.5% | 91.8% | 80.2 µM | 9.02 µM | > 250 µg/mL | 10.8 µM | 6.27 µM | 6.42 µM | 12.7 µM | selectivity ratio [7]: 12.5; IC50 (K562 [10]): > 101 µM; IC50 (K562 [11]): 34 µM; Activity (K562 [13]): Tde
Cc1sc(N/N=C/c2ccc(C(F)(F)F)cc2)nc1-c1ccccc1 | 30.9% | 25% | 46.2% | 60.9% | 29.5% | – | – | – | – | – | – | – | –
CNC(=S)N/N=C/c1ccc(C(F)(F)F)cc1 | 94.6% | 82.6% | 88.7% | 93.3% | 88.1% | 93.3 µM | 5.06 µM | > 250 µg/mL | 20.8 µM | 12.6 µM | 13.2 µM | 17.2 µM | –
COc1cccc2c1C(=O)c1c(O)c3c(c(O)c1C2=O)C[C@@](O)(C(=O)CO)C[C@@H]3O[C@H]1C[C@H](N)[C@H](O)[C@H](C)O1 [DOXORUBICIN] | – | – | – | – | – | 0.38 µM | 0.69 µM | – | 0.19 µM | 1.21 µM | 1.38 µM | 0.19 µM | Activity (K562 [15]): 81.29%; Activity (K562 [16]): 19.69%; Activity (K562 [17]): 10.67%; Activity (K562 [18]): 9.53%; Activity (K562 [19]): 23.6%
FC(F)(F)c1ccc(/C=N/N=c2/scc(-c3ccc(Cl)cc3)n2-c2ccccc2)cc1 | 28.4% | 59% | 82.2% | 87.8% | 58.7% | – | – | – | – | – | – | – | –
COc1ccc(-c2cs/c(=N/N=C/c3ccc(C(F)(F)F)cc3)n2C)cc1 | 67.8% | 50.4% | 62.5% | 68.3% | 53.7% | – | – | – | – | – | – | – | –
O=[N+]([O-])c1cccc(-c2csc(N/N=C/c3ccc(C(F)(F)F)cc3)n2)c1 | 77.4% | 75.5% | 79.4% | 75.1% | 84.3% | 151 µM | 23.9 µM | > 250 µg/mL | 22.8 µM | 34.2 µM | 10.2 µM | 29.3 µM | –
FC(F)(F)c1ccc(/C=N/Nc2nc(-c3ccc(Cl)c(Cl)c3)cs2)cc1 | 96.4% | 47.8% | 84% | 98.2% | 83.5% | 65.6 µM | 12.2 µM | > 250 µg/mL | 6.57 µM | 10.4 µM | > 60.1 µM | 4.23 µM | –
COc1ccc(-c2csc(N/N=C/c3ccc(C(F)(F)F)cc3)n2)cc1 | 89.1% | 61.5% | 76.2% | 68.5% | 78.2% | 130 µM | 22.7 µM | > 250 µg/mL | > 66.2 µM | 11.3 µM | > 66.2 µM | 3.67 µM | –
O=[N+]([O-])c1ccc(-c2csc(N/N=C/c3ccc(C(F)(F)F)cc3)n2)cc1 | 80.2% | 87.2% | 59.3% | 96.3% | 90% | 53.2 µM | > 63.6 µM | > 250 µg/mL | 7.41 µM | 27.3 µM | 16.9 µM | 11.5 µM | –
Cn1c(-c2ccc([N+](=O)[O-])cc2)cs/c1=N/N=C/c1ccc(C(F)(F)F)cc1 | 83.2% | 59.8% | 75.1% | 44.1% | 84.8% | 140 µM | 47.8 µM | > 250 µg/mL | > 61.4 µM | 26.4 µM | > 61.4 µM | 11.8 µM | –
COc1ccc(-c2cs/c(=N/N=C/c3ccc(C(F)(F)F)cc3)n2-c2ccccc2)cc1 | 36.7% | 59.2% | 58.5% | 66.3% | 81.8% | – | – | – | – | – | – | – | –
FC(F)(F)c1ccc(/C=N/Nc2nc(-c3ccc(Cl)cc3)cs2)cc1 | 61.4% | 50.5% | 40.1% | 67.7% | 33% | – | – | – | – | – | – | – | –
